Measurements taken from ChEMBL document CHEMBL1122142, “Synthesis and antiinflammatory activity of hexahydrothiopyrano[4,3-c]pyrazoles and related analogues” (J Med Chem, 1982).

Tests used:
[1] = tested on: Mus musculus; assay: The compound was evaluated for the mouse active Arthus (MAA) reaction activity for an ip dose of 150 mg/kg in mouse; type: functional; conditions: route intraperitoneal
Outline: (§1)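 CD-1 mice were sensitized ip with a 1:1 Freund's complete adjuvant emulsion containing BSA in saline, 5 weeks before challenge. Compound was suspended in 1% Na CMC in pyrogen-free saline and given as one ip or oral dose 1 h before skin challenge with BSA. Screening doses were 150 mg/kg ip and 300 mg/kg po, with some at 75 or 50 mg/kg ip. Lesions were excised 3.5 h after challenge and weighed against controls.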

[2] = tested on: Cavia porcellus; assay: Tested in delayed hypersensitivity skin reaction (DHSR) after subcutaneous administration, activity reported as percent inhibition of erythema/induration of lesion; 9/24; type: functional
Outline: (§2)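 Male Hartley guinea pigs were sensitized with Mycobacterium tuberculosis in Freund's incomplete adjuvant, injected into each hind footpad and subcutaneously at the neck. After 3 weeks, 1.2 μg PPD was given intradermally. Compound in sesame oil was given sc, 3 animals per group, 30 min before and 5 h after PPD; screening dose 50 mg/kg.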

[3] = tested on: Mus musculus; assay: Inhibition of Mouse active Arthus (MAA) reaction activity was determined for an ip dose of 150 mg/kg in mouse; 21-30%; type: functional; conditions: route intraperitoneal
[4] = tested on: Cavia porcellus; assay: Tested in delayed hypersensitivity skin reaction (DHSR) after subcutaneous administration, activity reported as percent inhibition of erythema/induration of lesion; 7/17; type: functional; outline: as §2
[5] = tested on: Cavia porcellus; assay: The compound was evaluated for the delayed hypersensitivity skin reaction (DHSR) activity after subcutaneous administration; 14/36
[6] = tested on: Mus musculus; assay: Inhibition of Mouse active Arthus (MAA) reaction activity was determined for peroral dose of 150 mg/kg in mouse; 21-30%; type: functional; conditions: route oral
[7] = tested on: Cavia porcellus; assay: The compound was evaluated for the delayed hypersensitivity skin reaction (DHSR) activity after subcutaneous administration; 8/19
[8] = tested on: Mus musculus; assay: Mouse active Arthus (MAA) reaction activity was determined for an ip dose of 150 mg/kg in mouse; 31-40%; type: functional; conditions: route intraperitoneal
[9] = tested on: Mus musculus; assay: Inhibition of Mouse Active Arthus reaction following 150 mg/Kg i.p.; 41-60% inhibition.; type: functional; conditions: Mus musculus, ip
[10] = tested on: Cavia porcellus; assay: Tested in delayed hypersensitivity skin reaction (DHSR) after subcutaneous administration, activity reported as percent inhibition of erythema/induration of lesion; 3/4; type: functional; outline: as §2
[11] = tested on: Mus musculus; assay: The compound was evaluated for the mouse active Arthus (MAA) reaction activity for an ip dose of 150 mg/kg in mouse; 31-40%; type: functional; conditions: route intraperitoneal; outline: as §1
[12] = tested on: Cavia porcellus; assay: The compound was evaluated for the delayed hypersensitivity skin reaction (DHSR) activity after subcutaneous administration; 15/21
[13] = tested on: Cavia porcellus; assay: Tested in delayed hypersensitivity skin reaction (DHSR) after subcutaneous administration, activity reported as percent inhibition of erythema/induration of lesion; 10/0; type: functional
[14] = tested on: Cavia porcellus; assay: The compound was evaluated for the delayed hypersensitivity skin reaction (DHSR) activity after subcutaneous administration; 12/21
[15] = tested on: Mus musculus; assay: The compound was evaluated for the mouse active Arthus (MAA) reaction activity expressed as inhibitory dose after oral administration; type: functional; conditions: read-out: ID50 (the source's name); outline: as §1
[16] = tested on: Cavia porcellus; assay: Tested in delayed hypersensitivity skin reaction (DHSR) after subcutaneous administration, activity reported as percent inhibition of erythema/induration of lesion; 13/4; type: functional
[17] = tested on: Cavia porcellus; assay: Tested in delayed hypersensitivity skin reaction (DHSR) after subcutaneous administration, activity reported as percent inhibition of erythema/induration of lesion; 3/10; type: functional; outline: as §2
[18] = tested on: Mus musculus; assay: Inhibition of Mouse active Arthus (MAA) reaction activity was determined for peroral dose of 300 mg/kg in mouse; 21-30%; type: functional; conditions: route oral
[19] = tested on: Cavia porcellus; assay: Tested in delayed hypersensitivity skin reaction (DHSR) after subcutaneous administration, activity reported as percent inhibition of erythema/induration of lesion; 17/49; type: functional
[20] = tested on: Mus musculus; assay: Mouse active Arthus (MAA) reaction activity was determined for an peroral dose of 300 mg/kg in mouse; type: functional; conditions: route oral
[21] = tested on: Mus musculus; assay: The compound was evaluated for the mouse active Arthus (MAA) reaction activity expressed as inhibitory dose after ip administration; type: functional; conditions: read-out: ID50 (the source's name); outline: as §1
[22] = Therapeutic ratio was determined for intraperitoneal administration; type: ADME; conditions: ip; read-out: TR
[23] = tested on: Rattus norvegicus; assay: Adjuvant-induced arthritis was determined for a dose of 75 mg/kg intraperitoneal administration; 28/78; type: functional; conditions: ip
Outline: (§3)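 Male Lewis rats; day 0, 0.50 mg desiccated Mycobacterium butyricum in 0.10 mL light mineral oil into left plantar paw. Compound dissolved or suspended in 1% CMC, dosed daily for 21 days starting the day before adjuvant. On day 21, injected and noninjected hind paws weighed. Values are percent inhibition, local (injected paw)/systemic (noninjected paw).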

[24] = tested on: Rattus norvegicus; assay: Adjuvant-induced arthritis was determined for a dose of 150 mg/kg administered intraperitoneally; 16/72; type: functional; conditions: ip, route intraperitoneal; outline: as §3
[25] = tested on: Rattus norvegicus; assay: Carrageenan-induced edema was determined after oral administration; type: functional; conditions: read-out: ID50 (the source's name)
Outline: (§4)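 Adult male Sprague-Dawley (CD) rats, 160–200 g. Single dose in 1% CMC given 2 h before footpad injection of 0.05 mL 1% carrageenin in pyrogen-free saline. Paws removed and weighed at 3 h, with the contralateral paw as control. ID50 is the dose giving 50% edema inhibition.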

[26] = tested on: Cavia porcellus; assay: Tested in delayed hypersensitivity skin reaction (DHSR) after subcutaneous administration, activity reported as percent inhibition of erythema/induration of lesion; 13/52; type: functional
[27] = Acute toxicity as LD50 value was determined in mice administered intraperitoneally; type: organism-based; conditions: mouse, in vivo, ip
[28] = tested on: Rattus norvegicus; assay: Adjuvant-induced arthritis was determined for a dose of 75 mg/kg oral administration; 1/0; type: functional; outline: as §3
[29] = tested on: Rattus norvegicus; assay: Carrageenan-induced edema was determined after intraperitoneal administration; type: functional; conditions: ip, read-out: ID50 (the source's name); outline: as §4
[30] = Acute toxicity as LD50 value was determined in mice administered orally; type: organism-based; conditions: mouse, in vivo, po
[31] = tested on: Rattus norvegicus; assay: Adjuvant-induced arthritis was determined for a dose of 150 mg/kg administered orally; 17/0; type: functional; conditions: po; outline: as §3
[32] = tested on: Mus musculus; assay: The compound was evaluated for the mouse active Arthus (MAA) reaction activity for an ip screening dose of 75 mg/kg; 21-30%; type: functional; conditions: route intraperitoneal; outline: as §1
[33] = tested on: Cavia porcellus; assay: Tested in delayed hypersensitivity skin reaction (DHSR) after subcutaneous administration, activity reported as percent inhibition of erythema/induration of lesion; 14/25; type: functional
[34] = tested on: Cavia porcellus; assay: The compound was evaluated for the delayed hypersensitivity skin reaction (DHSR) activity after subcutaneous administration; 11/33
[35] = tested on: Mus musculus; assay: Mouse active Arthus (MAA) reaction was determined value for oral administration
[36] = Therapeutic ratio was determined for peroral administration; conditions: po; read-out: TR

Molecule CC(=O)N1N=C2/C(=C/c3cccnc3)CSCC2C1c1cccnc1 (centres undefined) has an inhibition in vivo at 150 mg/kg [1] of less than 20% and an Activity [2] of 9.

CCCN1N=C2/C(=C/c3ccccc3C)CS(=O)(=O)CC2C1c1ccccc1C (centres undefined) showed an inhibition in vivo at 150 mg/kg [3] of 21% and an Activity [4] of 7.

CCCN1N=C2/C(=C/c3ccc(Cl)cc3)CSCC2C1c1ccc(Cl)cc1 (centres undefined) showed an Activity [5] of 14, an inhibition in vivo at 150 mg/kg [3] of 21% and an inhibition in vivo at 150 mg/kg [6] of 21%.

For CCCN1N=C2/C(=C/c3ccccc3C)CSCC2C1c1ccccc1C (centres undefined), the Activity [7] was 8 and the inhibition in vivo at 150 mg/kg [8] was 31%.

In the case of O=S1(=O)C/C(=C\c2ccccc2)C2=NNC(c3ccccc3)C2C1 (centres undefined), the inhibition in vivo at 150 mg/kg [9] is reported as 41% and the Activity [10] is reported as 3.

With CCCn1nc(-c2ccc(C)cc2)c2c1/C(=C/c1ccc(C)cc1)CSC2 the inhibition in vivo at 150 mg/kg [11] was 31% and the Activity [12] was 15.

In the case of Cc1ccc(/C=C2\CS(=O)(=O)CC3C2=NN(CCc2ccccc2)C3c2ccc(C)cc2)cc1 (centres undefined), the Activity [13] is reported as 10.

For CCCN1N=C2/C(=C/c3cccc(C(F)(F)F)c3)CSCC2C1c1cccc(C(F)(F)F)c1 (centres undefined), the inhibition in vivo at 150 mg/kg [8] was 31% and the Activity [14] was 12.

For CC(C)(C)c1ccc(/C=C2\CS(=O)(=O)CC3C2=NN(CCc2ccccc2)C3c2ccc(C(C)(C)C)cc2)cc1 (centres undefined), the ED50 [15] was greater than 600 mg/kg and the Activity [16] was 13.

Work on CCCN1N=C2/C(=C/c3ccccc3)CS(=O)(=O)CC2C1c1ccccc1 (centres undefined) yielded an Activity [17] of 3, an inhibition in vivo at 150 mg/kg [9] of 41% and an inhibition in vivo at 300 mg/kg [18] of 21%.

Molecule CCCN1N=C2/C(=C/c3ccc(OC)cc3)CS(=O)(=O)CC2C1c1ccc(OC)cc1 (centres undefined) has an inhibition in vivo at 150 mg/kg [8] of 31%, an Activity [19] of 17 and an inhibition in vivo at 300 mg/kg [20] of less than 20%.

In the case of CCCN1N=C2/C(=C/c3ccc(C)cc3)CS(=O)(=O)CC2C1c1ccc(C)cc1 (centres undefined), the ED50 [21] is reported as 140 mg/kg, the selectivity ratio [22] is reported as 24 and the inhibition in vivo at 75 mg/kg [23] is reported as 28%. For the same molecule, the inhibition in vivo at 150 mg/kg [24] was 16%, the ED50 [25] was 250 mg/kg and the inhibition in vivo at 150 mg/kg [9] was 41%. It also gave an Activity [26] of 13, an LD50 [27] of 3400 mg/kg and an inhibition in vivo at 75 mg/kg [28] of 1%. It also gave an ED50 [29] of 84 mg/kg, an LD50 [30] greater than 4000 mg/kg and an ED50 [15] greater than 600 mg/kg. The inhibition in vivo at 150 mg/kg [31] was 17%.

CCCn1nc(-c2ccc(C)cc2)c2c1/C(=C/c1ccc(C)cc1)CS(=O)(=O)C2 gave an inhibition in vivo at 75 mg/kg [32] of 21% and an Activity [33] of 14.

Work on CCCN1N=C2/C(=C/c3ccc(C)cc3)CSCC2C1c1ccc(C)cc1 (centres undefined) yielded an inhibition in vivo at 150 mg/kg [8] of 31%, an Activity [34] of 11 and an inhibition in vivo at 300 mg/kg [20] of less than 20%.

For CC(C)Cc1ccc(C(C)C(=O)O)cc1 (centres undefined) [IBUPROFEN], the ID50 [35] was 494 mg/kg and the selectivity ratio [36] was 3.4.
